Reference: ChEMBL document CHEMBL1121585, “Inhibitors of phenylethanolamine N-methyltransferase and epinephrine biosynthesis. 1. Chloro-substituted 1,2,3,4-tetrahydroisoquinolines” (J Med Chem, 1980)

Legend:
Format in all cases: functional
[1] = tested on: Mus musculus; assay: Maximum inactive dose(MID) for decrease in norepinephrine (NE) / epinephrine(E) was measured in mice (po)
Procedure, shortened: (§1)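 Male Charles River mice, 30–40 g, groups of five. Oral dosing in 1% methylcellulose twice daily for 7 days, plus a final morning dose. Killed 2 h later; adrenals homogenised in 0.4 N HClO4 and alumina-extracted. E and NE measured.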

[2] = tested on: Mus musculus; assay: Minimum active dose(MAD) for decrease in norepinephrine (NE) / epinephrine(E) was measured in mice (po); procedure, shortened: as §1
[3] = tested on: Rattus norvegicus; assay: Phenylethanolamine N-methyl-transferase inhibition determined as of [3H]epinephrine biosynthesis in rats at 50 mg/kg (po)
[4] = tested on: Mus musculus; assay: Minimum active dose(MAD) for decrease in norepinephrine (NE) / epinephrine(E) ratio was measured in mice (po); procedure, shortened: as §1

Structure (SMILES): Clc1ccc2c(c1Cl)CNCC2
- MID [1]: 2.5 mg/kg
- MAD [2]: 5 mg/kg

Structure (SMILES): Clc1cc2c(c(Cl)c1Cl)CNCC2
- MID [1]: 50 mg/kg
- inhibition in vivo at 50 mg/kg [3]: 25%

Structure (SMILES): Clc1ccc2c(c1)CNCC2
- MAD [4]: 12.5 mg/kg
- MID [1]: 7.5 mg/kg
- inhibition in vivo at 50 mg/kg [3]: 78%

Structure (SMILES): Clc1c(Cl)c(Cl)c2c(c1Cl)CCNC2
- MAD [4]: 100 mg/kg
- MID [1]: 25 mg/kg

Structure (SMILES): Clc1cccc2c1CNCC2
- MAD [4]: 7.5 mg/kg
- MID [1]: 2.5 mg/kg
- inhibition in vivo at 50 mg/kg [3]: 45%

Structure (SMILES): Clc1cc(Cl)c2c(c1Cl)CNCC2
- MID [1]: 100 mg/kg
- inhibition in vivo at 50 mg/kg [3]: 16%
